ChEMBL document CHEMBL3232844, “Synthesis and structure activity relationships of schweinfurthin indoles” (2014)

What was measured:
Assay type in all cases: functional
[1] = system: HOP-92; assay: Cytotoxicity against human HOP92 cells; conditions: for CC50: read-out: pLC50 (the source's name) (converted); for TGI: read-out: pTGI (converted)
Summary of the method: (§1)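 Tested in a 60-cell-line human tumor panel screen; the read-out is growth inhibition, reported as GI50 for each cell line.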

[2] = Cytotoxicity against human EKVX cells; conditions: for CC50: read-out: pLC50 (the source's name) (converted); for TGI: read-out: pTGI (converted); summary of the method: as §1
[3] = system: NCI-H460; assay: Cytotoxicity against human NCI-H460 cells; conditions: for CC50: read-out: pLC50 (the source's name) (converted); for TGI: read-out: pTGI (converted); summary of the method: as §1
[4] = Cytotoxicity against human OVCAR3 cells; conditions: for GI50: OVCAR-3; for CC50: OVCAR-3, read-out: pLC50 (the source's name) (converted); for TGI: OVCAR-3, read-out: pTGI (converted); summary of the method: as §1
[5] = system: U-251; assay: Cytotoxicity against human U251 cells; conditions: for CC50: read-out: pLC50 (the source's name) (converted); for TGI: read-out: pTGI (converted)
Summary of the method: (§2)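 Cell line run as part of the 60-cell-line screening panel; growth inhibition was reported as a GI50 for each line.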

[6] = system: SK-MEL-5; assay: Cytotoxicity against human SK-MEL-5 cells; conditions: for CC50: read-out: pLC50 (the source's name) (converted); summary of the method: as §1
[7] = system: NCI-H522; assay: Cytotoxicity against human NCI-H522 cells; summary of the method: as §1
[8] = system: PC-3; assay: Cytotoxicity against human PC3 cells; conditions: for TGI: read-out: pTGI (converted); summary of the method: as §1
[9] = system: SK-MEL-28; assay: Cytotoxicity against human SK-MEL-28 cells; summary of the method: as §1
[10] = system: MCF7; assay: Cytotoxicity against human MCF7 cells; conditions: for TGI: read-out: pTGI (converted); summary of the method: as §1
[11] = system: T47D; assay: Cytotoxicity against human T47D cells; conditions: for CC50: read-out: pLC50 (the source's name) (converted); for TGI: read-out: pTGI (converted); summary of the method: as §2
[12] = system: SW-620; assay: Cytotoxicity against human SW620 cells; conditions: read-out: pLC50 (the source's name) (converted); summary of the method: as §2
[13] = Cytotoxicity against human OVCAR5 cells; conditions: for GI50: OVCAR-5; for CC50: OVCAR-5, read-out: pLC50 (the source's name) (converted); for TGI: OVCAR-5, read-out: pTGI (converted); summary of the method: as §1
[14] = system: MOLT-4; assay: Cytotoxicity against human MOLT4 cells; conditions: for CC50: read-out: pLC50 (the source's name) (converted); for TGI: read-out: pTGI (converted); summary of the method: as §1
[15] = Cytotoxicity against human Hs578T cells; conditions: Hs-578T; summary of the method: as §1
[16] = system: RPMI-8226; assay: Cytotoxicity against human RPMI8226 cells; summary of the method: as §1
[17] = system: Malme-3M; assay: Cytotoxicity against human MALME-3M cells; summary of the method: as §1
[18] = read-out: pLC50 (the source's name) (converted)

## COc1cc(/C=C/c2cc(O)c3c(c2)C[C@@H]2C(C)(C)[C@H](O)CC[C@@]2(C)O3)cc2c1ccn2C
[1]
  GI50: 0.955 µM
  CC50: 89.1 µM
  TGI: 12.6 µM
[2]
  GI50: 4.07 µM
  CC50: 64.6 µM
  TGI: 22.9 µM
[3]
  GI50: 0.309 µM
  CC50: 89.1 µM
  TGI: 23.4 µM
[4]
  GI50: 10.2 µM
  CC50: 53.7 µM
  TGI: 24 µM
[5]
  GI50: 0.141 µM
  CC50: 43.7 µM
  TGI: 15.5 µM
[6]
  CC50: 12 µM
[7]
  GI50: 5.89 µM
[8]
  GI50: 0.741 µM
  LC50: 89.1 µM
  TGI: 38 µM
[9]
  GI50: 0.145 µM
[9]; [18]
  CC50: 45.7 µM
[9]; read-out: pTGI (converted)
  TGI: 17.4 µM
[10]
  GI50: 0.661 µM
  LC50: 50.1 µM
  TGI: 12.3 µM
[11]
  GI50: 7.41 µM
  CC50: 63.1 µM
  TGI: 23.4 µM
[12]
  CC50: 18.6 µM
[13]
  GI50: 11.2 µM
  CC50: 53.7 µM
  TGI: 21.9 µM
[14]
  GI50: 0.0389 µM
  CC50: 89.1 µM
  TGI: 14.8 µM
[15]
  GI50: 0.0229 µM
  LC50: 89.1 µM
[15]; read-out: pTGI (converted)
  TGI: 3.55 µM

## COc1cc(/C=C/c2cc(O)c3c(C/C=C(\C)CCC=C(C)C)c[nH]c3c2)cc2c1O[C@]1(C)CC[C@@H](O)C(C)(C)[C@H]1C2
[1]
  GI50: 0.724 µM
  CC50: > 100 µM
  TGI: 8.71 µM
[2]
  GI50: 0.724 µM
  CC50: > 100 µM
  TGI: 4.47 µM
[3]
  GI50: 1.2 µM
  CC50: 57.5 µM
  TGI: 6.61 µM
[4]
  GI50: 33.9 µM
  CC50: > 100 µM
  TGI: > 100 µM
[16]
  GI50: 0.158 µM
[16]; [18]
  CC50: > 100 µM
[16]; read-out: pTGI (converted)
  TGI: 1.66 µM
[17]
  GI50: 2.95 µM
[17]; [18]
  CC50: > 100 µM
[17]; read-out: pTGI (converted)
  TGI: 61.7 µM
[5]
  GI50: 0.603 µM
  CC50: > 100 µM
  TGI: > 100 µM
[6]
  GI50: 1.07 µM
  CC50: 5.37 µM
[6]; read-out: pTGI (converted)
  TGI: 2.4 µM
[7]
  GI50: 2.63 µM
[7]; [18]
  CC50: > 100 µM
[7]; read-out: pTGI (converted)
  TGI: 16.6 µM
[8]
  GI50: 0.457 µM
  LC50: > 100 µM
  TGI: 24.5 µM
[10]
  GI50: 0.617 µM
  LC50: 8.51 µM
  TGI: 2.45 µM
[11]
  GI50: 6.92 µM
  CC50: > 100 µM
  TGI: > 100 µM
[13]
  GI50: 15.1 µM
  CC50: > 100 µM
  TGI: > 100 µM
[14]
  GI50: 0.282 µM
  CC50: > 100 µM
  TGI: 2.51 µM
